The test has as its target T1, ATP-citrate synthase (Homo sapiens, UniProt P53396).
T1 sequence (P53396 whole entry): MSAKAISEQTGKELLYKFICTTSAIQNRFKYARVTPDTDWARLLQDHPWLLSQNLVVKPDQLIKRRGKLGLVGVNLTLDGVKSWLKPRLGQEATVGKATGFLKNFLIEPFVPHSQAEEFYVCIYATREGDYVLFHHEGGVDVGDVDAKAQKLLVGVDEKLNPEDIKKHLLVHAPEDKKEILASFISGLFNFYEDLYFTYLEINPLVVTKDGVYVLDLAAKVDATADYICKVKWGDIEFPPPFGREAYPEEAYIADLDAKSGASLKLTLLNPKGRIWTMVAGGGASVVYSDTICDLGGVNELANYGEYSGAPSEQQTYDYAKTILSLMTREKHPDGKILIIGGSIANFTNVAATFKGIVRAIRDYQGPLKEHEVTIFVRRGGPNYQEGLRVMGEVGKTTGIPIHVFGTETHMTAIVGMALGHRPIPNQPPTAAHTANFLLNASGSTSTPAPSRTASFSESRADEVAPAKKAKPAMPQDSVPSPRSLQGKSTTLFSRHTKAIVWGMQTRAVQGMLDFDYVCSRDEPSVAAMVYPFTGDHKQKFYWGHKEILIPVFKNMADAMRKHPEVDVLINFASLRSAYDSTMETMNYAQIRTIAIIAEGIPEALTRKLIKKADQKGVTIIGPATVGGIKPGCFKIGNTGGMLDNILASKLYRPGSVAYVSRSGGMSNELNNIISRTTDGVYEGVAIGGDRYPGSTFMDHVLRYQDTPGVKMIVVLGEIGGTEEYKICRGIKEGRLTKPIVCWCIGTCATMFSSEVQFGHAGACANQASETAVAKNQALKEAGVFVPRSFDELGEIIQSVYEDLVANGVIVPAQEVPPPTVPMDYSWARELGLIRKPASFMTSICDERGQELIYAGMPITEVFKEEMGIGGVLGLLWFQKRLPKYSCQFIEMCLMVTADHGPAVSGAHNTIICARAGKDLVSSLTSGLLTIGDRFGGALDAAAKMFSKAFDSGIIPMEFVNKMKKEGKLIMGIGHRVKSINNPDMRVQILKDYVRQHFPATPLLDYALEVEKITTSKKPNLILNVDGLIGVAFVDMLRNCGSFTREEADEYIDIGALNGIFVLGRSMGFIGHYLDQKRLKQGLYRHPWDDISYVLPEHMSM
In words: Inhibitory activity against human recombinant ATP-Citrate Lyase (ACL) enzyme. Put shortly:
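Human recombinant ATP-citrate lyase was used. Lactone intermediates were hydrolysed with aqueous NaOH to the hydroxy acid before being added to the enzyme buffer mix. Potency was reported as the reversible Ki.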

The Ki is a dissociation constant, usually derived from enzyme kinetics or from competition with a known ligand.

Consider `O=C(O)[C@H](O)[C@@](O)(C[C@H](O)CCCCCCc1ccc(Cl)cc1Cl)C(=O)O`, for which the Ki stood at 550 nM.

`Cc1cn(-c2cc(Cl)ccc2CCCCCC[C@@H](O)C[C@](O)(CC(=O)O)C(=O)O)cc1C` (stereo in doubt; 58): the Ki came out at 300 nM.

Take `O=C(O)C[C@](O)(C(=O)O)[C@@H](O)CCCCCCCCc1ccc(Cl)cc1Cl`: the Ki amounted to 18000 nM.

With `O=C(O)C[C@](O)(C(=O)O)[C@@H](O)CCCCCCCc1ccc(Cl)cc1Cl`, the Ki came out at 5700 nM.

Consider `O=C(O)C[C@@](O)(C[C@H](O)CCCCCCc1ccc(Cl)cc1OCc1ccccc1)C(=O)O`, for which the Ki worked out at 1100 nM.

Consider `O=C(O)C[C@@](O)(C[C@H](O)CCCCCCc1ccc(Cl)cc1-c1ccc(Cl)cc1)C(=O)O`, for which the Ki came out at 5000 nM.

For the compound `Cc1ccc(-c2cc(Cl)ccc2CCCCCC[C@@H](O)C[C@](O)(CC(=O)O)C(=O)O)cc1`, the Ki is 2700 nM.

For `O=C(O)C[C@@](O)(C[C@H](O)CCCCCCc1ccc(Cl)cc1-c1ccccc1)C(=O)O`, the Ki stood at 750 nM.

Regarding `O=C(O)C[C@@](O)(C[C@H](O)CCCCCCn1ccc2cc(Cl)ccc21)C(=O)O`, the Ki was 3200 nM.

`COc1cc(Cl)ccc1CCCCCC[C@@H](O)C[C@](O)(CC(=O)O)C(=O)O`: the Ki stood at 19000 nM.

`O=C(O)C[C@@](O)(C[C@H](O)CCCCn1ccc2cc(Cl)ccc21)C(=O)O`: the Ki stood at 160000 nM.

On to `O=C(O)C[C@@](O)(C[C@H](O)CCCCCn1cc([N+](=O)[O-])c2cc(Cl)ccc21)C(=O)O`, for which the Ki worked out at 64000 nM.

As to `O=C(O)C[C@@](O)(C[C@H](O)CCCCCn1ccc2cc(Cl)cc(Cl)c21)C(=O)O`, the Ki was 1800 nM.

Take `O=C(O)C[C@@](O)(C[C@H](O)CCCCCn1c2c(c3cc(Cl)ccc31)CCCC2)C(=O)O`: the Ki amounted to 2900 nM.

In the case of `Cc1cn(-c2cc(Cl)ccc2CCCCCC[C@@H](O)C[C@](O)(CC(=O)O)C(=O)O)cc1C` (stereo in doubt; (-)-58), the Ki was determined as 340 nM.

Turning to `O=C(O)C[C@@](O)(C[C@H](O)CCCCCn1cc(-c2ccccc2)c2cc(Cl)ccc21)C(=O)O`, the Ki is 11000 nM.

Turning to `O=C(O)C[C@@](O)(C[C@H](O)CCCCCCc1ccc(Cl)cc1-n1cccc1)C(=O)O`, the Ki turned out to be 3900 nM.

Consider `O=C(O)C[C@@](O)(C[C@H](O)CCCCCCc1ccc(Cl)cc1-c1ccc(Cl)cc1Cl)C(=O)O`, for which the Ki turned out to be 21000 nM.

As for `Cc1cc2cc(Cl)ccc2n1CCCCC[C@@H](O)C[C@](O)(CC(=O)O)C(=O)O`, the inhibition constant Ki came out at 13000 nM.

As for `O=C(O)C[C@@](O)(C[C@H](O)CCCCCn1ccc2ccc(Cl)cc21)C(=O)O`, the inhibition constant (Ki) was determined as 41000 nM.

With `Cc1cn(CCCCC[C@@H](O)C[C@](O)(CC(=O)O)C(=O)O)c2ccc(Cl)cc12`, the Ki turned out to be 9500 nM.

With `O=C(O)C[C@@](O)(C[C@H](O)CCCCCn1c2ccccc2c2cc(Cl)ccc21)C(=O)O`, the Ki is 710 nM.

Take `O=C(O)C[C@@](O)(C[C@H](O)CCCCCn1c(-c2ccccc2)cc2cc(Cl)ccc21)C(=O)O`: the Ki was 370 nM.

On to `O=C(O)C[C@@](O)(C[C@H](O)CCCCCn1ccc2cc(Cl)ccc21)C(=O)O`, for which the inhibitory constant (Ki) was found to be 3500 nM.

In the case of `O=C(O)C[C@@](O)(C[C@H](O)CCCCCn1cc(Cc2ccccc2)c2cc(Cl)ccc21)C(=O)O`, the Ki amounted to 2900 nM.

With `O=C(O)[C@@H](O)[C@@](O)(C[C@H](O)CCCCCCc1ccc(Cl)cc1Cl)C(=O)O`, the Ki came to 620 nM.

As for `Cc1cn(-c2cc(Cl)ccc2CCCCCC[C@@H](O)C[C@](O)(CC(=O)O)C(=O)O)cc1C` (stereo in doubt; (+)-58), the Ki worked out at 580 nM.

`O=C(O)C[C@@](O)(C[C@@H](O)CCCCCCc1ccc(Cl)cc1Cl)C(=O)O`: the Ki came out at 2000 nM.

With `O=C(O)C[C@@](O)(C[C@H](O)CCCCCC1c2ccccc2-c2cc(Cl)ccc21)C(=O)O` (stereo partly specified), the Ki is 220 nM.

As for `O=C(O)C[C@@](O)(C[C@H](O)CCCCCCc1ccc(Cl)cc1-c1ccc(F)cc1)C(=O)O`, the Ki was found to be 2700 nM.

In the case of `COc1ccc(-c2cc(Cl)ccc2CCCCCC[C@@H](O)C[C@](O)(CC(=O)O)C(=O)O)cc1`, the Ki came out at 5100 nM.
